Reference: ChEMBL document CHEMBL1158505, “Phenolics from Glycyrrhiza glabra roots and their PPAR-gamma ligand-binding activity” (Bioorg Med Chem, 2010)
The source made the active and inactive calls. The rule behind the calls is not given here.

What follows are compounds tested against T1, Peroxisome proliferator-activated receptor gamma (Homo sapiens) (UniProt P37231) (assay: Binding affinity to human recombinant […] expressed in african green monkey CV1 cells coexpressing GAL4-luc reporter by microplate scintillation counter). Conditions: CV-1.
T1 sequence (whole entry): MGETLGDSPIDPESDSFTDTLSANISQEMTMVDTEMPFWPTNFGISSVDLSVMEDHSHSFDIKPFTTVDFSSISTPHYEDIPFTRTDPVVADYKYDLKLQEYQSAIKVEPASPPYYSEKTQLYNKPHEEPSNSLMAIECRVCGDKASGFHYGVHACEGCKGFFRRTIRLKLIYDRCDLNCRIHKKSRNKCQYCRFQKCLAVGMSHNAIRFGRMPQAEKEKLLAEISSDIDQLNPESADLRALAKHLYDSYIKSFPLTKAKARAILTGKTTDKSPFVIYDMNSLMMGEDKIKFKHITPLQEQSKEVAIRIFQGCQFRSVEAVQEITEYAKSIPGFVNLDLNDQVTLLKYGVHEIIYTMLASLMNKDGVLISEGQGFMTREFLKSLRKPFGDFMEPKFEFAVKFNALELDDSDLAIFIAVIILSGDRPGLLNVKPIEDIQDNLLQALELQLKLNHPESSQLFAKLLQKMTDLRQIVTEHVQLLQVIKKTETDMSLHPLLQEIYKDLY
Type: cell-based
Summary of the method: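 GAL4-PPAR-γ chimera reporter assay in CV-1 monkey kidney cells seeded at 6 × 10³ cells/well in DMEM with 10% FBS and ascorbic acid, 37 °C, 5% CO2, 24 h. Cells transfected with pM-hPPAR-γ and p4×UASg-tk-luc, then 24 h later given DMEM with 10% charcoal-treated FBS plus sample (2 or 10 μg/mL; final DMSO 0.1%) for 24 h. Luciferase luminescence expressed relative to DMSO control; n = 4.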

Activity, active:
CC(C)=CCc1c(O)ccc([C@@H]2COc3c(ccc(O)c3CC=C(C)C)C2)c1O
COc1cc(O)ccc1/C=C/C(=O)c1ccc(O)cc1
CC1(C)C=Cc2c(ccc3c2OC[C@@H](c2cc(C=O)c(O)cc2O)C3)O1
CC(C)=CCc1c(O)cc(O)c2c(=O)c(-c3ccc(O)c(O)c3)coc12
CC1(C)C=Cc2c(ccc3cc(-c4ccc(O)cc4O)c(=O)oc23)O1
CC(C)=CCc1cc([C@@H]2CC(=O)c3ccc(O)c(CC=C(C)C)c3O2)ccc1O
CC(C)=CCc1cc([C@@H]2CC(=O)c3ccc4c(c3O2)C=CC(C)(C)O4)ccc1O
CC(C)=CCc1cc2c(=O)cc(-c3ccc(O)cc3)oc2cc1O
CC(C)=CCc1cc([C@H]2Oc3cc(O)ccc3C(=O)[C@@H]2O)ccc1O
CC1(C)C=Cc2c(ccc(-c3coc4cc(O)ccc4c3=O)c2O)O1
COc1ccc([C@@H]2COc3cc(O)ccc3C2)c(O)c1O
CC1(C)C=Cc2c(ccc3c2OC[C@H]2c4ccc(O)cc4O[C@@H]32)O1
